Consider eleven compounds from ChEMBL document CHEMBL1154252, “Nitric oxide scavenging lignans from Vitex negundo seeds” (J Nat Prod, 2009).

The subject of data set [1] is RAW264.7. As to the kind of experiment: Antiinflammatory activity against mouse RAW264.7 cells assessed as inhibition of LPS-induced nitric oxide production at 1 uM after 24 hrs by Griess reagent method. Format: functional. The settings on record: RAW264.7, 24 h. In outline:
(§1)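 RAW 264.7 macrophages seeded at 10^5 cells/well, co-incubated with compound and LPS (1 µg/mL) for 24 h. Nitrite in supernatant measured by Griess reagent: supernatant mixed in turn with 1% sulfanilamide and 0.1% naphthylethylenediamine in 2.5% phosphoric acid, absorbance read at 548 nm. n = 4, mean ± SD; L-nitroarginine as positive control, LPS alone as negative control.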
On the technique in general: Nitrite, measured by Griess reagent, commonly stands in for NO production.

For data set [2], the system named is RAW264.7. Briefly: Antiinflammatory activity against mouse RAW264.7 cells assessed as inhibition of LPS-induced nitric oxide production after 24 hrs by Griess reagent method. Format: functional, cell-based. The settings on record: RAW264.7, 24 h. Summed up: as §1
In data set [3] the test system is RAW264.7. Briefly: Cytotoxicity against LPS-stimulated mouse RAW264.7 cells up to 1 uM after 24 hrs by MTT assay. Format: cell-based. The note with it: raw264.7, 24 h. In outline: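 After supernatant removal for Griess assay, LPS-treated RAW 264.7 cells given fresh medium with 2 mg/mL MTT. Incubated 3 h at 37 °C, 5% CO2. Formazan dissolved in DMSO and absorbance measured at 570 nm.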
(In general: Formazan colour is commonly taken as a measure of viable cells.)

The structures appear in SMILES notation.

Regarding `COc1cc(-c2c(C=O)ccc3cc(OC)c(O)cc23)ccc1O` [VITEXDOIN C], the inhibition – broadly, the relative decrease from the control value, in per cent – at 1 µM in the data set on RAW264.7 [1] amounted to 61.7%. In addition, in the data set with RAW264.7 [2], the IC50 – broadly, the midpoint of a concentration-inhibition curve – came out at 0.57 µM. In addition, in the data set with RAW264.7 [3], the Activity result is given as “Non-toxic”.

For the compound `N=C(NCCC[C@H](N)C(=O)O)N[N+](=O)[O-]` [NITROARGININE], in the data set on RAW264.7 [1], the inhibition at 1 µM was 2.53%. Besides, in the data set with RAW264.7 [2], the IC50 is 43.6 µM.

For `COc1cc([C@H]2c3cc(O)c(OC)cc3C=C(C=O)[C@@H]2CO)ccc1O`, the inhibition at 1 µM with RAW264.7 [1] was 34.4%. Besides, the IC50 with RAW264.7 [2] is 3.54 µM. Moreover, the Activity result in the data set on RAW264.7 [3] is on record as “Non-toxic”.

`COc1cc(-c2c(C=O)c(O)cc3cc(OC)c(O)cc23)ccc1O` [VITEXDOIN D]: the inhibition at 1 µM in the data set with RAW264.7 [1] is 91.1%. Also, the IC50 in the data set with RAW264.7 [2] turned out to be 0.13 µM. In addition, the Activity result in the data set with RAW264.7 [3] is on record as “Non-toxic”.

As to `COc1cc(-c2cc(C=O)c(O)c3cc(OC)c(O)cc23)ccc1O` [VITEXDOIN E], the inhibition at 1 µM with RAW264.7 [1] was determined as 84.2%. In addition, in the data set with RAW264.7 [2], the IC50 was found to be 0.15 µM. Further, in the data set on RAW264.7 [3], the Activity result was “Non-toxic”.

As to `COc1cc([C@H]2c3cc(O)c(O)cc3C=C(C=O)[C@@H]2CO)ccc1O` [VITEXDOIN A], the inhibition at 1 µM in the data set on RAW264.7 [1] came out at 67%. Also, in the data set with RAW264.7 [2], the IC50 worked out at 0.38 µM. The Activity entry in the data set with RAW264.7 [3] is given as “Non-toxic”.

Consider `COc1cc(-c2cc(C=O)cc3ccc(O)c(OC)c23)ccc1O` [VITEXDOIN B], for which the inhibition at 1 µM in the data set on RAW264.7 [1] was determined as 80.8%. Moreover, in the data set on RAW264.7 [2], the concentration for half-maximal inhibition (IC50) was 0.2 µM. Moreover, the Activity result with RAW264.7 [3] is on record as “Non-toxic”.

For `COc1cc(-c2cc(C=O)cc3cc(OC)c(O)cc23)ccc1O` [VITROFOLAL E], in the data set with RAW264.7 [1], the inhibition at 1 µM was 63.2%. For the same compound, in the data set with RAW264.7 [2], the IC50 came out at 0.5 µM.

As for `COc1cc(-c2c3c(cc4cc(OC)c(O)cc24)CNC3=O)ccc1O` [VITEDOAMINE B], the inhibition at 1 µM in the data set on RAW264.7 [1] is 56.2%. The IC50 with RAW264.7 [2] came out at 0.87 µM. For the same compound, the Activity result with RAW264.7 [3] is “Non-toxic”.

In the case of `COc1cc(-c2c3c(cc4cc(OC)c(O)cc24)C(=O)NC3)ccc1O` [VITEDOAMINE A], the inhibition at 1 µM in the data set with RAW264.7 [1] was found to be 43.3%. In addition, in the data set on RAW264.7 [2], the IC50 worked out at 1.53 µM. In addition, in the data set with RAW264.7 [3], the Activity entry was “Non-toxic”.

`COc1cc(-c2c(O)c(C=O)cc3cc(OC)c(O)cc23)ccc1O` [VITROFOLAL F]: the inhibition at 1 µM in the data set with RAW264.7 [1] was determined as 95.8%. Besides, in the data set on RAW264.7 [2], the IC50 amounted to 0.11 µM. Besides, in the data set on RAW264.7 [3], the Activity result is given as “Non-toxic”.
